Rows were chosen to be rich in hits. Some 1.8% of all compounds tested hit in one or more screens of this group.
M4 antag = human M4 muscarinic receptor antagonists, primary screen, CHO cells, Fluo-8 calcium fluorescence | CHO-hM4 cells, ACh EC80 | 0.73% of 360,000 active | Muscarinic acetylcholine receptor M4 (Homo sapiens), P08173 | AID 624125, 2012 | inhibition, % at 3 µM;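 active = inhibition above its plate's cutoff, the mean inhibition of sample wells plus 3 SD, cut at about 27% in these data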
Target sequence (P08173 whole entry, looked up): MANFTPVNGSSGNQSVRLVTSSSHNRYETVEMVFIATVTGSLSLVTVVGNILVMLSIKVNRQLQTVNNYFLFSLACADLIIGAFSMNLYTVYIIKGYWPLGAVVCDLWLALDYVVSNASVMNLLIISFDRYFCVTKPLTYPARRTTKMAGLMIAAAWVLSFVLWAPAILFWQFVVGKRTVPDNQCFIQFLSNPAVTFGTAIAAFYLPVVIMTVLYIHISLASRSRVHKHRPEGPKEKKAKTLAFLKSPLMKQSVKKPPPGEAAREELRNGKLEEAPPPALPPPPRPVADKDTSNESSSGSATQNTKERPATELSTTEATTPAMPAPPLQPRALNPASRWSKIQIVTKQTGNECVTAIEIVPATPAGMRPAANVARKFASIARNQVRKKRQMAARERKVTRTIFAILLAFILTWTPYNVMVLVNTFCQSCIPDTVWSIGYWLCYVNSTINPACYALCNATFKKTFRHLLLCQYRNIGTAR
CHRM4 PAM = human M4 muscarinic receptor positive allosteric modulators, primary screen, CHO-K1 cells, Fluo-8 calcium fluorescence. 0.4% of 360,000 active. CHO-K1 hM4/Gqi5, ACh EC20; 0% = ACh EC20, 100% = maximal ACh. Muscarinic acetylcholine receptor M4 (Homo sapiens), P08173. activation, % at 3 µM;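 active = activation above its plate's cutoff, the mean activation of sample wells plus 3 SD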
CHRM5 PAM = human M5 muscarinic receptor positive allosteric modulators, primary screen, CHO-K1 cells, Fluo-8 calcium fluorescence | 0.3% of 360,000 active | CHO-K1 hM5, ACh EC20 PAM; 0% = ACh EC20, 100% = ACh EC100 | Muscarinic acetylcholine receptor M5 (Homo sapiens), P08912 | activation, % at 3 µM | AID 624038, 2012;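 active = activation above the run cutoff, the mean activation of all test compounds plus 3 SD, cut at about 18% in these data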
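system = human M5 receptor in CHO-K1 cells | compound = one concentration, 3 µM final (nominal) | schedule = Post-acetylcholine fluorescence recording 140 s | signal = Fluo-8 calcium dye fluorescence, kinetic read | benchmarks = low control EC20 acetylcholine (0%), high control EC100 acetylcholine (100%) | repeats = singlicate, one well per test compound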
M4 ag = human M4 muscarinic receptor agonists, primary screen, CHO-K1 cells, Fluo-8 calcium fluorescence; 0.14% of 360,000 active; CHO-K1 hM4/Gqi5; vehicle 0%, full acetylcholine response 100%; activation, % at 3 µM; AID 624127, 2012;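 active = activation above the run mean over all test wells plus 3 SD, cut at about 32% in these data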;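 also: peak over basal fluorescence ratio per well then scaled between controls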
M5 ag = human M5 muscarinic receptor agonists, primary screen, CHO-K1 cells, Fluo-8 calcium fluorescence; 0.19% of 360,000 active; CHO-K1 hM5 cells; 0% DMSO wells, 100% maximal acetylcholine response; activation, % at 3 µM; Muscarinic acetylcholine receptor M5 (Homo sapiens), P08912;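 active = activation above the run's mean over test compounds plus 3 SD, cut at about 23% in these data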;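 also: signal is peak over basal fluorescence ratio across the kinetic read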
M5 antag = human M5 muscarinic receptor antagonists, primary screen, CHO cells, Fluo-8 calcium fluorescence | CHO-hM5 cells, ACh EC80 | inhibition, % at 3 µM | 0.59% of 360,000 active | AID 624040, 2012;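 active = inhibition above a per-plate cutoff, the mean of that plate's test compounds plus 3 SD, cut at about 27% in these data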
Numbers stand for hits; . = inactive.

SMILES | M4 antag | CHRM4 PAM | CHRM5 PAM | M4 ag | M5 ag | M5 antag
CCOC(=O)c1sc2nc(OCc3cccnc3)cc(C)c2c1N | . | 31.8 | . | . | . | .
O=C(NCc1ccco1)c1ccc(CN2CCOCC2)cc1 | . | . | 19 | . | . | .
O=C(COc1ccc(-c2ccccc2)cc1)NNC(=O)Nc1ccc(F)cc1F | . | . | 43 | . | . | .
CCCCNC(=S)Nc1ccc(Cl)cc1 | . | . | . | . | . | .
CCN(CC)C(=O)C1=C(C)N(Cc2ccccc2)C(=O)C(CC(=O)NCCc2ccccn2)C1 (stereo unspecified) | . | . | . | . | . | .
CC(=O)Nc1ccc(C(=O)N/C(=C\c2ccccc2)C(=O)Nc2cccc(C(=O)O)c2)cc1 | . | . | . | . | . | .
Clc1cccc2c1Sc1ccccc1CC2N1CCNCC1 (stereo unspecified) | 67.7 | . | . | . | . | 77.7
CC(C)[N+](C)(C)CC(O)CN(c1ccccc1)c1ccccc1 (stereo unspecified) | . | . | . | . | . | 27
Cc1c(C)n(C)c2ccc(C(=O)NCCc3ccco3)cc12 | . | . | . | . | . | .
COC(=O)C1=NN(c2ccc(C)cc2)C2(S1)SC(C(C)=O)=C(C)N2c1ccccc1 (stereo unspecified) | . | . | 21 | . | . | .
CN1CC(=O)N(CC(=O)NCc2ccc(F)cc2)c2ccccc2C1=O | . | . | . | . | . | .
CCc1nnc(NC(=O)CSc2ccc(-c3ccc(-n4cccn4)cc3)nn2)s1 | . | . | . | . | . | .
O=C(O)C1Nc2c(C(F)(F)F)ccc(Cl)c2C2C=CCC12 (stereo unspecified) | . | . | 19 | . | . | .
OC(CCN1CC2CCC(CC2)C1)(Cc1ccccc1)c1ccco1 (stereo unspecified) | 34 | . | . | . | . | 27
O=C(Nc1ccccc1)Nc1ccc(Cl)c([N+](=O)[O-])c1 | . | . | . | . | . | 28
Nc1nc(N2CCCCC2)nc2ccccc12 | . | . | . | . | . | .
CCC1Nc2ncnc(N3CCOCC3)c2N(Cc2ccc(Cl)cc2)C1=O (stereo unspecified) | . | 24 | . | . | . | .
COC(=O)c1ccc(S(=O)(=O)N2CCN(CCO)CC2)n1C | . | . | 25 | . | . | .
CCC(=O)Nc1nc2c(c(=O)[nH]1)CCCC2 | . | . | . | . | . | .
O=C(O)c1ccc(CSc2nnc(COc3ccccc3)o2)cc1 | . | . | . | . | . | .
O=c1oc2cc(O)ccc2cc1-c1nc2ccccc2o1 | . | . | . | 40.7 | 26.9 | .
Cc1c(C(=O)O)sc(S(=O)(=O)N2CCN(C(=O)Cc3ccc(F)cc3)CC2)c1C(=O)O | . | . | . | . | . | .
O=C(NCc1ccccc1)c1ccc(C2SCC(=O)N2Cc2ccccc2)cc1 (stereo unspecified) | 34 | . | . | . | . | .
Cc1cc(N2CCCC2)ccc1/C=C1\NC(=S)N(C)C1=O | . | . | . | . | 42 | .
COc1cccc(OC2(C)CCN(Cc3ccc(-c4ccccn4)cc3)C2)c1 (stereo unspecified) | . | . | . | . | . | .
SMILES | M4 antag | CHRM4 PAM | CHRM5 PAM | M4 ag | M5 ag | M5 antag
CS(=O)(=O)c1ccc(C(=O)OCC(=O)N2CCN(CCC3CCCCC3)CC2)cc1[N+](=O)[O-] | 29.5 | . | . | . | . | .
Cc1noc(C)c1S(=O)(=O)N1CCN(S(=O)(=O)c2ccccc2C#N)CC1 | . | . | . | . | . | .
COC(=O)Cc1ccc(OC(=O)CCS(=O)(=O)c2ccc(C)cc2)cc1 | . | . | . | . | . | .
CC(C)C[C@H]1CNC(=S)N1CC1CCN(CC2CCCC2)CC1 | . | . | . | . | . | .
CCCNC(=O)c1cccc(COc2ccccc2OC)c1 | . | . | . | . | . | .
COc1ccccc1C(=O)Oc1ccc(C(C)(C)C)cc1 | . | . | 26 | . | . | .
CCc1ccc(OCc2nnc(SCc3ccc(C(=O)O)cc3)o2)cc1 | . | 27 | . | . | . | .
CCOC(=O)C(NC(=O)c1ccc(OC)cc1)(OCC1(CC)COC1)C(F)(F)F (stereo unspecified) | . | 18 | . | . | . | .

High-throughput results as filed in PubChem BioAssay.
